The campaign covered roughly 330,000 compounds. About 2,400 (0.73%) were called active. Rule for the calls: active = inhibition of at least 40% at 20 µM; inactive = the rest. What follows is part of a selection rich in actives, with near analogues and random picks from the rest.

Sequence of Apoptotic protease-activating factor 1 (Homo sapiens) (O14727 whole entry, looked up): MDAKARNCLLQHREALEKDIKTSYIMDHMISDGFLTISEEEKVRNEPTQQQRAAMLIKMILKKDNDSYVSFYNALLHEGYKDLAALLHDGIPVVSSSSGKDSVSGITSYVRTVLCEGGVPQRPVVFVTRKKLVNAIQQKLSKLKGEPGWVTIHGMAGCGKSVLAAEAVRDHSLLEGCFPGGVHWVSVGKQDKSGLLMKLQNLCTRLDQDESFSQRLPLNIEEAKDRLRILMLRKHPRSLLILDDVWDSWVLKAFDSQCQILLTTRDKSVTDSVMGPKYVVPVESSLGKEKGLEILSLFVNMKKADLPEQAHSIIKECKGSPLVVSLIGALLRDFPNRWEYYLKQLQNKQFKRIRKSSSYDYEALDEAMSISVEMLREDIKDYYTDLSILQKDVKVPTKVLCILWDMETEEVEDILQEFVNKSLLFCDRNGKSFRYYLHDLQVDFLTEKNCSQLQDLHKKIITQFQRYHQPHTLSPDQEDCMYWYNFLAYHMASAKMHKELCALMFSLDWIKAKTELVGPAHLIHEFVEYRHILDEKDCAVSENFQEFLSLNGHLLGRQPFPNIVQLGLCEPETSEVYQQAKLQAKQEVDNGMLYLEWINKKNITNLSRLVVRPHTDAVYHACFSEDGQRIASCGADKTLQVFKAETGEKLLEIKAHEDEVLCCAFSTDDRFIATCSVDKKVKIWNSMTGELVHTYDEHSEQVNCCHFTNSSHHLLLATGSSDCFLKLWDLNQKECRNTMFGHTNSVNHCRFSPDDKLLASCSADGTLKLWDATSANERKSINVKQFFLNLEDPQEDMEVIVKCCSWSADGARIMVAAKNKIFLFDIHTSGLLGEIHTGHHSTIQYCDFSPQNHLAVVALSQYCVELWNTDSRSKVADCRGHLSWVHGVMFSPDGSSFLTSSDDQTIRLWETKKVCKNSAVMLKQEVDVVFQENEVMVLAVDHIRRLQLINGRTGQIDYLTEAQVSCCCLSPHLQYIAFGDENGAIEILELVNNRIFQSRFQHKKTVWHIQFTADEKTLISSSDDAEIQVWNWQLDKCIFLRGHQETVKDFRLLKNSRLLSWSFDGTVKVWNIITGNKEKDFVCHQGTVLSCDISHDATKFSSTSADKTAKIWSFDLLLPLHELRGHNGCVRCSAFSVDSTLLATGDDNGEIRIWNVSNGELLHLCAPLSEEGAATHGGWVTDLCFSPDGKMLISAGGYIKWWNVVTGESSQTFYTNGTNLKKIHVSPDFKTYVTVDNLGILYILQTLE

In this test the target is Apoptotic protease-activating factor 1 (Homo sapiens) (UniProt O14727). Put plainly: inhibitors of human Apaf-1 apoptosome, primary screen, biochemical, DEVD-Rh110 fluorescence, uHTS (AID 489030).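 Note: plate controls were DMSO wells for no effect and DEVD-CHO caspase inhibitor wells for full effect.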 The settings on record: reconstituted apoptosome caspase-3 activity, at 20 µM, active compounds read high. The essentials:
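Assay system: Apoptosome proteins | Medium: pH 7.5 Hepes buffer with CHAPS, BSA, DTT | Also added: Cytochrome c and DEVD-Rh110 substrate | Times: 30 min plus 50 min, RT | Detection: Rhodamine 110 fluorescence at Ex 480/Em 540 nm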
What is called inhibition is the drop in the measured response relative to a control, in per cent. As for `COc1cc(Cn2c(N)c(C(=O)NCc3ccco3)c3nc4ccccc4nc32)cc(OC)c1OC`, the inhibition is 96.1% (active).

For `COC(=O)CN1C(=O)C2(C(C(=O)OC)=C(N)Oc3ccccc32)C2=C1CC(C)(C)CC2=O` (stereo not given), the inhibition is -21% (inactive).

As for `COC(=O)C1=C(c2c(C)noc2C)C[C@@H]2CC[C@H]1N2C(=O)NCc1ccc2c(c1)OCO2`, the inhibition is 1.57% (inactive).

In the case of `CCc1nc2ccccc2c(=O)n1-c1cccc(OC)c1`, the inhibition is -11.3% (inactive).

For the compound `CCCn1c(C(=O)c2ccccc2OC)nc2ccccc21`, the inhibition was 6.27% (inactive).

`CC/C(=N\NC(=O)c1ccccc1O)c1c(O)n(Cc2ccccc2)c(=O)[nH]c1=O`: the inhibition is -8.27% (inactive).

On to `Cn1c(O)c(C=NCCN2CCNCC2)c(=O)n(C)c1=O`, for which the inhibition is 6.24% (inactive).

Regarding `CCCCCn1c(=O)c(C(=O)NCc2ccccc2)c(O)c2ccccc21`, the inhibition is -34.9% (inactive).

As for `CC(=O)NC(=O)NC(C)Cc1ccccc1` (stereo not given), the inhibition was -10.3% (inactive).

Regarding `CN(C)C(=O)Oc1ccc(NC(=O)N2CCOCC2)cc1`, the inhibition is -15% (inactive).

As for `CNC(=O)N(C)c1nnc(C(C)(C)C)s1`, the inhibition was -10.6% (inactive).

`CCOc1ccc(CN(CCCl)CCCl)cc1C(=O)OC`: the inhibition is -1.62% (inactive).

As to `O=C(Cc1ccc(Cl)cc1)NCCN1CCN(C(=O)Cc2ccc(Cl)cc2)CC1`, the inhibition was -6.49% (inactive).

As for `COC(=O)C1=C(c2ccccc2)C[C@@H]2CC[C@H]1N2C(=O)NCc1ccco1`, the inhibition is 3.27% (inactive).

On to `CC(Cc1ccccc1)NC=O` (stereo not given), for which the inhibition is 5.78% (inactive).

Consider `COC(=O)C1=C(c2ccc(F)cc2F)C[C@@H]2CC[C@H]1N2C(=O)NC1CC1`, for which the inhibition was 3.15% (inactive).

Consider `CCOC(=O)c1c(N)n(CCN2CCOCC2)c2nc3ccccc3nc12`, for which the inhibition was -3.48% (inactive).

In the case of `CCOC(=O)C(O)(c1ccc(NC(=O)c2ccco2)c(OC)c1)C(F)(F)F` (stereo not given), the inhibition is 5.81% (inactive).

For the compound `CCCCCn1c(=O)c(C(=O)Nc2c(C)n(C)n(-c3ccccc3)c2=O)c(O)c2ccccc21`, the inhibition is 46.4% (active).

Take `CCCCCCCCCCCCn1ccc(=N)cc1`: the inhibition is 43.9% (active).

With `Cc1cccc(-n2c(O)c(/C=N/N3CCOCC3)c(=O)[nH]c2=S)c1`, the inhibition was 3.6% (inactive).

For the compound `CNCC(O)c1cc(F)c(OCc2ccccc2)c(OCc2ccccc2)c1F` (stereo not given), the inhibition is 45.9% (active).

With `CN(C)/C=C(\C=[N+](C)C)c1[nH]ncc1[N+](=O)[O-]`, the inhibition was -1.23% (inactive).

For `CC(C)c1c(CN(C)C(C)Cc2ccccc2)n(C)n(-c2ccccc2)c1=O` (stereo not given), the inhibition is 9.08% (inactive).

As for `CC(Cc1ccccc1)NCCC(c1ccccc1)c1ccccc1` (stereo not given), the inhibition was 41.5% (active).

Consider `C=CCN1C(=O)NC(=O)/C(=C/c2ccc(OCC(=O)Nc3ccc(C)cc3)cc2)C1=O`, for which the inhibition is 8.4% (inactive).

For `CC(=C1C(=O)c2ccccc2C1=O)N1CCN(CCN=Cc2c(O)n(C)c(=O)n(C)c2=O)CC1`, the inhibition is 1.31% (inactive).

In the case of `CCOC(=O)c1c(N)n(Cc2ccccc2)c2nc3ccccc3nc12`, the inhibition was 79.9% (active).

`CCCCn1c(=O)c(C(=O)Nc2ccccc2Cl)c(O)c2ccccc21`: the inhibition was -6.34% (inactive).

As to `c1ccc2sc(N3CCNCC3)nc2c1`, the inhibition was -11.3% (inactive).

Source of the values: PubChem BioAssay AID489030 (Sanford-Burnham Center for Chemical Genomics, 2010).
